Measured values: ChEMBL document CHEMBL3108721, “4,4'-Unsymmetrically substituted 3,3'-biphenyl alpha helical proteomimetics as potential coactivator binding inhibitors” (Bioorg Med Chem, 2014)

Assays:
[1] = target: T1, Estrogen receptor (Homo sapiens) (UniProt P03372); test: Inhibition of ER-alpha (unknown origin) transcriptional activity expressed in ER-negative human SKBR3 cells coexpressing ERE assessed as change in reporter gene activity after 40 hrs in presence of estradiol relative to control; type: cell-based; parameters: concentration or dose not given beside the values; details: SK-BR-3
T1 sequence (whole entry): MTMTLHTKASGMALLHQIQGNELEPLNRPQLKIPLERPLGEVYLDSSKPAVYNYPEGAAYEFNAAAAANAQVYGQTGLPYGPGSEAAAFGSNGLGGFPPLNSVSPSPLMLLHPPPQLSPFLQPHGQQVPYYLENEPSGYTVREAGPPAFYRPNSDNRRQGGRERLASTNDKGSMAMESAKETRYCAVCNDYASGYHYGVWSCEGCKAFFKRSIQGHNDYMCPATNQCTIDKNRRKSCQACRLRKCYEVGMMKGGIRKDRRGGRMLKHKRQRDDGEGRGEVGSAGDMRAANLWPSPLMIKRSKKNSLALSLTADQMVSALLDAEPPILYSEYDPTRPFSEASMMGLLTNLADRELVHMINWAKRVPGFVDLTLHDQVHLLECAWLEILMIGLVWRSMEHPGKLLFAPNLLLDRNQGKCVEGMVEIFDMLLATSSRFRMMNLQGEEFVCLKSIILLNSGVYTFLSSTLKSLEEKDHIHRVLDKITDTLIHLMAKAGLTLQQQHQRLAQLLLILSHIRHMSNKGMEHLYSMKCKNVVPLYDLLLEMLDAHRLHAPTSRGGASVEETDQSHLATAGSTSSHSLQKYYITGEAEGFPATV
Method in brief: (§1)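 ER-negative SKBR3 cells cotransfected with 3xERE-TATA-luciferase, RST7-ERα and pCMV-β-gal for normalization. […] Scored as >50% decrease or increase at <20, 20–50 or >50 μM, or <20% change. 4-hydroxytamoxifen as antagonist control. Cell death above 50 μM flagged.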

[2] = target: T1, Estrogen receptor (Homo sapiens); test: Competitive inhibition of ER-alpha (unknown origin)-GRIP1 interaction expressed in human HepG2 cells assessed as change in reporter gene activity after 40 hrs relative to control; type: cell-based; parameters: concentration or dose not given beside the values
Method in brief: (§2)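 HepG2 cells transfected with VP16-ERα, Gal4-DBD-fused GRIP1 LxxLL2 peptide and 5xGal4Luc3 reporter. […] Scored as >50% decrease or increase at <20, 20–50 or >50 μM, or <20% change. 4-hydroxytamoxifen as antagonist control. Cell death and precipitation flagged.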

[3] = target: T1, Estrogen receptor (Homo sapiens); test: Competitive inhibition of ER-alpha (unknown origin)-GRIP1 interaction expressed in human HepG2 cells assessed as change in reporter gene activity after 40 hrs in presence of estradiol relative to control; type: cell-based; parameters: concentration or dose not given beside the values; method in brief: as §2
[4] = target: T1, Estrogen receptor (Homo sapiens); test: Inhibition of ER-alpha (unknown origin) transcriptional activity expressed in ER-negative human SKBR3 cells coexpressing ERE assessed as increase in reporter gene activity at <20 uM after 40 hrs relative to control; type: cell-based; parameters: scale not given: the % may be the effect or the level left; details: SK-BR-3; method in brief: as §1
[5] = target: T1, Estrogen receptor (Homo sapiens); test: Inhibition of ER-alpha (unknown origin) transcriptional activity expressed in ER-negative human SKBR3 cells coexpressing ERE assessed as increase in reporter gene activity at >50 uM after 40 hrs relative to control; type: cell-based; parameters: scale not given: the % may be the effect or the level left; details: SK-BR-3; method in brief: as §1
[6] = target: T1, Estrogen receptor (Homo sapiens); test: Competitive inhibition of ER-alpha (unknown origin)-GRIP1 interaction expressed in human HepG2 cells assessed as increase in reporter gene activity at >50 uM after 40 hrs relative to control; type: cell-based; parameters: scale not given: the % may be the effect or the level left; method in brief: as §2
HepG2 [7] = test: Cytotoxicity against human HepG2 cells expressing ER-alpha coexpressing GRIP1 assessed as cell death at >50 uM; type: cell-based; method in brief: as §2
HepG2 [8] = test: Cytotoxicity against human HepG2 cells expressing ER-alpha coexpressing GRIP1 assessed as cell death at >50 uM in presence of estradiol; type: cell-based; method in brief: as §2
[9] = target: T1, Estrogen receptor (Homo sapiens); test: Inhibition of ER-alpha (unknown origin) transcriptional activity expressed in ER-negative human SKBR3 cells coexpressing ERE assessed as decrease in reporter gene activity at <20 uM after 40 hrs relative to control; type: cell-based; parameters: scale not given: the % may be the effect or the level left; details: SK-BR-3; method in brief: as §1
[10] = target: T1, Estrogen receptor (Homo sapiens); test: Inhibition of ER-alpha (unknown origin) transcriptional activity expressed in ER-negative human SKBR3 cells coexpressing ERE assessed as decrease in reporter gene activity at <20 uM after 40 hrs in presence of estradiol relative to control; type: cell-based; parameters: scale not given: the % may be the effect or the level left; details: SK-BR-3; method in brief: as §1
[11] = target: T1, Estrogen receptor (Homo sapiens); test: Competitive inhibition of ER-alpha (unknown origin)-GRIP1 interaction expressed in human HepG2 cells assessed as decrease in reporter gene activity at <20 uM after 40 hrs relative to control; type: cell-based; parameters: scale not given: the % may be the effect or the level left; method in brief: as §2
[12] = target: T1, Estrogen receptor (Homo sapiens); test: Competitive inhibition of ER-alpha (unknown origin)-GRIP1 interaction expressed in human HepG2 cells assessed as decrease in reporter gene activity at <20 uM after 40 hrs in presence of estradiol relative to control; type: cell-based; parameters: scale not given: the % may be the effect or the level left; method in brief: as §2
Estrogen receptor = target: T2, Estrogen receptor (Homo sapiens, UniProt P03372); test: Competitive inhibition of ER-alpha (unknown origin) ligand binding pocket expressed in ER-negative human SKBR3 cells coexpressing ERE using estradiol as substrate; type: cell-based, SK-BR-3
T2 sequence (P03372 whole entry): T1 sequence (whole entry)
Method in brief: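 SKBR3 (ER-negative breast cancer) cells were transfected with RST7–ERα, a 3xERE-TATA-luciferase reporter and a pCMV-β-gal normalization control. […] Cells were incubated 40 h, then luciferase reporter activity was read.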

[13] = target: T1, Estrogen receptor (Homo sapiens); test: Competitive inhibition of ER-alpha (unknown origin)-GRIP1 interaction expressed in human HepG2 cells assessed as increase in reporter gene activity at <20 uM after 40 hrs relative to control; type: cell-based; parameters: scale not given: the % may be the effect or the level left; method in brief: as §2
[14] = target: T1, Estrogen receptor (Homo sapiens); test: Competitive inhibition of ER-alpha (unknown origin)-GRIP1 interaction expressed in human HepG2 cells assessed as increase in reporter gene activity at <20 uM after 40 hrs in presence of estradiol relative to control; type: cell-based; parameters: scale not given: the % may be the effect or the level left; method in brief: as §2
[15] = target: T1, Estrogen receptor (Homo sapiens); test: Inhibition of ER-alpha (unknown origin) transcriptional activity expressed in ER-negative human SKBR3 cells coexpressing ERE assessed as change in reporter gene activity after 40 hrs relative to control; type: cell-based; parameters: concentration or dose not given beside the values; details: SK-BR-3; method in brief: as §1
[16] = target: T1, Estrogen receptor (Homo sapiens); test: Competitive inhibition of ER-alpha (unknown origin)-GRIP1 interaction expressed in human HepG2 cells assessed as decrease in reporter gene activity at >50 uM after 40 hrs in presence of estradiol relative to control; type: cell-based; parameters: scale not given: the % may be the effect or the level left; method in brief: as §2
[17] = Cytotoxicity against ER-negative human SKBR3 cells expressing ER-alpha coexpressing ERE assessed as cell death at >50 uM; type: cell-based; details: sk-br-3; method in brief: as §1
[18] = Cytotoxicity against ER-negative human SKBR3 cells expressing ER-alpha coexpressing ERE assessed as cell death at >50 uM in presence of estradiol; type: cell-based; details: sk-br-3; method in brief: as §1
[19] = target: T1, Estrogen receptor (Homo sapiens); test: Inhibition of ER-alpha (unknown origin) transcriptional activity expressed in ER-negative human SKBR3 cells coexpressing ERE assessed as increase in reporter gene activity at 20 to 50 uM after 40 hrs relative to control; type: cell-based; parameters: scale not given: the % may be the effect or the level left; details: SK-BR-3; method in brief: as §1
[20] = target: T1, Estrogen receptor (Homo sapiens); test: Competitive inhibition of ER-alpha (unknown origin)-GRIP1 interaction expressed in human HepG2 cells assessed as decrease in reporter gene activity at less than 20 uM after 40 hrs relative to control; parameters: scale not given: the % may be the effect or the level left

SMILES | Activity [1] [%] | Activity [2] [%] | Activity [3] [%] | Activity [15] [%] | other results
CCOC(=O)COc1ccc(-c2ccc(O)c(Cc3ccc(-c4ccccc4)cc3)c2)cc1Cc1ccc(-c2ccccc2)cc1 | < 20 | < 20 | < 20 |  | Activity [4]: > 50%
CCOC(=O)COc1ccc(-c2ccc(OCCN(C)C)c(Cc3ccc(-c4ccccc4)cc3)c2)cc1 |  |  |  |  | Activity [9]: > 50%; Activity [10]: > 50%; Activity [11]: > 50%; Activity (HepG2 [7]): Toxic; Activity [12]: > 50%; Activity (HepG2 [8]): Toxic; IC50 (Estrogen receptor): 3.1 µM
CCCCCCCc1cc(-c2ccc(O)cc2)ccc1OCC(=O)OCC | < 20 | < 20 | < 20 | < 20 | 
CCCCCCCc1cc(-c2ccc(OCC(=O)OCC)c(CCCCCCC)c2)ccc1O | < 20 | < 20 | < 20 | < 20 | 
CCOC(=O)COc1ccc(-c2ccc(O)c(CC3CCCCC3)c2)cc1CC1CCCCC1 | < 20 | < 20 | < 20 | < 20 | Activity (HepG2 [7]): Toxic; Activity (HepG2 [8]): Toxic
CCOC(=O)COc1ccc(-c2ccc(O)c(CC3CCCCC3)c2)cc1 | < 20 | < 20 |  |  | Activity [17]: Toxic; Activity [18]: Toxic; Activity [16]: > 50%; Activity [4]: > 50%
CCCCCCCc1cc(-c2ccc(OCCN(C)C)cc2)ccc1OCC(=O)OCC | < 20 | < 20 |  | < 20 | Activity [16]: > 50%

Continued, in another order:

Activity [1] [%] | Activity [2] [%] | Activity [3] [%] | Activity [15] [%] | SMILES | other results
< 20 |  | < 20 |  | CCOC(=O)COc1ccc(-c2ccc(O)cc2)cc1Cc1ccc(-c2ccccc2)cc1 | Activity [5]: > 50%; Activity [6]: > 50%; Activity (HepG2 [7]): Toxic; Activity (HepG2 [8]): Toxic
< 20 |  | < 20 |  | CCCCCCCc1cc(-c2ccc(OCC(=O)OCC)cc2)ccc1OCCN(C)C | Activity [5]: > 50%; Activity [6]: > 50%
< 20 |  |  |  | CCOC(=O)COc1ccc(-c2ccc(OCCN(C)C)c(Cc3ccc4ccccc4c3)c2)cc1 | Activity [13]: > 50%; Activity [14]: > 50%; Activity [4]: > 50%
< 20 | < 20 |  | < 20 | CCOC(=O)COc1ccc(-c2ccc(O)cc2)cc1Cc1ccc2ccccc2c1 | Activity [16]: > 50%
< 20 |  | < 20 |  | CCOC(=O)COc1ccc(-c2ccc(OCCN(C)C)c(CC3CCCCC3)c2)cc1 | Activity [19]: > 50%; Activity [20]: > 50%
